Data: ChEMBL document CHEMBL1129542, “trans-2-Aryl-N,N-dipropylcyclopropylamines: synthesis and interactions with 5-HT(1A) receptors” (J Med Chem, 1996)
Blank lines part the entries; values can stand above or below the compound they belong to.

How the values were obtained:
[1] = target: T1, 5-hydroxytryptamine receptor 1A (Rattus norvegicus, UniProt P19327); assay: In vitro binding affinity of compound towards 5-hydroxytryptamine 1A receptor was determined using [3H]8-OH-DPAT as radioligand; range=16-20
T1 sequence (P19327 whole entry): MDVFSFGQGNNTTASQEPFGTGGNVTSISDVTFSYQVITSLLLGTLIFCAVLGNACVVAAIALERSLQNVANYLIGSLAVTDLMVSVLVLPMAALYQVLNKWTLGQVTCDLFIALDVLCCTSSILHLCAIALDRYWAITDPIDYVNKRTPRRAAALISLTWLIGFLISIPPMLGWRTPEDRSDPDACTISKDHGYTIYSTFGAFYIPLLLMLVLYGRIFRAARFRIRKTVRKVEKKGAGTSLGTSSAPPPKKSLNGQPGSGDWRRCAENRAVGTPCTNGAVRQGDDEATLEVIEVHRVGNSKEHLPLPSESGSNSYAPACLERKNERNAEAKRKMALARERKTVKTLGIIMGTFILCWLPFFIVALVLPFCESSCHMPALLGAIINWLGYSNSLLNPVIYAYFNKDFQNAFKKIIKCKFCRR
Method in brief: (§1)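 Rat (male Sprague–Dawley) cortex plus hippocampus membranes, washed twice in 50 mM Tris-HCl with 4.0 mM CaCl2 and 5.7 mM ascorbate, pH 7.5, pretreated with 10 μM pargyline. Competition against 2 nM [3H]-8-OH-DPAT with 1–300 nM compound, 5 mg/mL tissue, 37 °C for 10 min, then filtration. Nonspecific binding defined with 10 μM 5-HT. […] Range derived from the standard error of the estimate.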

[2] = target: T1, 5-hydroxytryptamine receptor 1A; assay: In vitro binding affinity of compound towards 5-hydroxytryptamine 1A receptor was determined using [3H]8-OH-DPAT as radioligand; range=160-430; method in brief: as §1
[3] = target: T1, 5-hydroxytryptamine receptor 1A; assay: In vitro binding affinity of compound towards 5-hydroxytryptamine 1A receptor was determined using [3H]8-OH-DPAT as radioligand; range=710-980; method in brief: as §1
[4] = target: T1, 5-hydroxytryptamine receptor 1A; assay: In vitro binding affinity of compound towards 5-hydroxytryptamine 1A receptor was determined using [3H]8-OH-DPAT as radioligand; range=12-14; method in brief: as §1
[5] = target: T1, 5-hydroxytryptamine receptor 1A; assay: In vitro binding affinity of compound towards 5-hydroxytryptamine 1A receptor was determined using [3H]8-OH-DPAT as radioligand; range=78-140; method in brief: as §1
[6] = target: T1, 5-hydroxytryptamine receptor 1A; assay: In vitro binding affinity of compound towards 5-hydroxytryptamine 1A receptor was determined using [3H]8-OH-DPAT as radioligand; range=85-130; method in brief: as §1
[7] = target: T1, 5-hydroxytryptamine receptor 1A; assay: In vitro binding affinity of compound towards 5-hydroxytryptamine 1A receptor was determined using [3H]8-OH-DPAT as radioligand; method in brief: as §1
[8] = target: T1, 5-hydroxytryptamine receptor 1A; assay: In vitro binding affinity of compound towards 5-hydroxytryptamine 1A receptor was determined using [3H]-8-OH-DPAT as radioligand; range=39-87; method in brief: as §1
[9] = target: T1, 5-hydroxytryptamine receptor 1A; assay: In vitro binding affinity of compound towards 5-hydroxytryptamine 1A receptor was determined using [3H]-8-OH-DPAT as radioligand; range=21-28; method in brief: as §1
[10] = target: T1, 5-hydroxytryptamine receptor 1A; assay: In vitro binding affinity of compound towards 5-hydroxytryptamine 1A receptor was determined using [3H]8-OH-DPAT as radioligand; range=20-23; method in brief: as §1
[11] = target: T1, 5-hydroxytryptamine receptor 1A; assay: In vitro binding affinity of compound towards 5-hydroxytryptamine 1A receptor was determined using [3H]8-OH-DPAT as radioligand; range=184-503; method in brief: as §1
[12] = target: T1, 5-hydroxytryptamine receptor 1A; assay: In vitro binding affinity of compound towards 5-hydroxytryptamine 1A receptor was determined using [3H]8-OH-DPAT as radioligand; range=19-23
[13] = target: T1, 5-hydroxytryptamine receptor 1A; assay: In vitro binding affinity of compound towards 5-hydroxytryptamine 1A receptor was determined using [3H]-8-OH-DPAT as radioligand; range=48-77; method in brief: as §1
[14] = target: T1, 5-hydroxytryptamine receptor 1A; assay: In vitro binding affinity of compound towards 5-hydroxytryptamine 1A receptor was determined using [3H]8-OH-DPAT as radioligand; range=89-280; method in brief: as §1
[15] = target: T1, 5-hydroxytryptamine receptor 1A; assay: In vitro binding affinity of compound towards 5-hydroxytryptamine 1A receptor was determined using [3H]8-OH-DPAT as radioligand; range=2.7-3.6; method in brief: as §1
[16] = target: T1, 5-hydroxytryptamine receptor 1A; assay: In vitro binding affinity of compound towards 5-hydroxytryptamine 1A receptor was determined using [3H]8-OH-DPAT as radioligand; range=63-95; method in brief: as §1
[17] = target: T1, 5-hydroxytryptamine receptor 1A; assay: In vitro binding affinity of compound towards 5-hydroxytryptamine 1A receptor was determined using [3H]8-OH-DPAT as radioligand; range=174-224; method in brief: as §1

SMILES: CCCN(CCC)[C@@H]1C[C@H]1c1ccccc1OC
Ki [1]: 17 nM

SMILES: CCCN(CCC)[C@H]1C[C@@H]1c1ccccc1OC
Ki [2]: 230 nM

SMILES: CCCN(CCC)[C@H]1C[C@@H]1c1cccs1
Ki [3]: 820 nM

SMILES: CCCN(CCC)[C@@H]1C[C@H]1c1cccs1
Ki [4]: 11 nM

SMILES: CCCN(CCC)C1CC1c1cccs1 (stereo not given)
Ki [4]: 13 nM

SMILES: CCCN(CCC)C1CC1c1cc(F)ccc1O (stereo not given)
Ki [5]: 99 nM

SMILES: CCCN(CCC)C1CC1c1cccc(F)c1 (stereo not given)
Ki [6]: 100 nM

Ki [7]: > 1000 nM
SMILES: CCCN(CCC)C1CC1c1cc2ccccc2s1 (stereo not given)

SMILES: CCCN(CCC)[C@@H]1C[C@H]1c1cc(F)ccc1OC
Ki [8]: 60 nM

SMILES: CCCN(CCC)C1CC1c1ccccc1 (stereo not given)
Ki [9]: 24 nM

SMILES: CCCN(CCC)C1CC1c1ccccc1Br (stereo not given)
Ki [10]: 22 nM

SMILES: CCCN(CCC)[C@H]1C[C@@H]1c1cc(F)ccc1O
Ki [11]: 348 nM

Ki [12]: 21 nM
SMILES: CCCN(CCC)C1CC1c1ccsc1 (stereo not given)

SMILES: CCCN(CCC)C1CC1c1ccccc1F (stereo not given)
Ki [13]: 59 nM

SMILES: CCCN(CCC)C1CC1c1ccccc1C(F)(F)F (stereo not given)
Ki [7]: > 1000 nM

SMILES: CCCN(CCC)C1CC1c1cccc(Cl)c1Cl (stereo not given)
Ki [7]: > 300 nM

SMILES: CCCN(CCC)C1CC1c1cc(F)ccc1OC (stereo not given)
Ki [14]: 140 nM

SMILES: CCCN(CCC)[C@@H]1C[C@H]1c1cc(F)ccc1O
Ki [15]: 3.2 nM

SMILES: CCCN(CCC)C1CC1c1ccc(F)cc1 (stereo not given)
Ki [16]: 76 nM

SMILES: CCCN(CCC)[C@H]1C[C@@H]1c1cc(F)ccc1OC
Ki [17]: 199 nM
